Laboratory results taken from ChEMBL document CHEMBL1154894, “Paltolides A--C, anabaenopeptin-type peptides from the palau sponge Theonella swinhoei” (J Nat Prod, 2010).
Active and inactive are the calls of the source. The calls are words filed in the database; no cut-off is given here. Numbered stars: 1 amine (or outer) side, 2 acyl side, 3 side chain; on linkers, the order of the positions; unused ones are H or OH. Bridge positions count the residues as written; N and C are the ends. Square brackets hold non-standard residues; d marks the D form. Peptide text beside a SMILES is read from it. X1 = O=C([C@H](Cc1c[nH]c2cc(Cl)c(O)cc12)N[*:1])[*:2]; NMeL = CN[C@@H](CC(C)C)C(=O)O; CO = O=C([*:1])[*:2]

Tests used:
HCT-116 = assay: Cytotoxicity against human HCT116 cells assessed as cell viability up to 100 ug/ml after 72 hrs by MTT assay; format: functional, cell-based
Procedure, shortened: (§1)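 MTT viability kit assay. Cells seeded at 2 × 10^4 per well and left to adhere 18 h. Exposed to compound for 24 h, then medium replaced or diluted 3-fold with fresh growth medium. Incubated a further 48 h before MTT read-out at A570. At least two separate experiments, each in duplicate.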

[1] = Cytotoxicity against african green monkey BSC1 cells assessed as cell viability up to 100 ug/ml after 72 hrs by MTT assay; format: cell-based; conditions: chlorocebus aethiops, bsc-1, 72 h; procedure, shortened: as §1
TZM = assay: Cytotoxicity against human TZM-bl cells assessed as cell viability up to 100 ug/ml after 72 hrs by MTT assay; format: functional, cell-based; procedure, shortened: as §1
[2] = tested on: Human immunodeficiency virus 1; assay: Antiviral activity against HIV1 expressing SF162 envelope assessed as inhibition of viral entry in human TZM-bl cells up to 100 ug/ml after 48 hrs by luciferase reporter gene assay; format: functional, organism-based
Procedure, shortened: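 Single-round HIV-1 neutralization in TZM-BL cells using virus pseudotyped with SF162 Envelope, under previously published conditions. At least two separate experiments, each run in duplicate.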

| SMILES | Activity (HCT-116) | Activity [1] | Activity (TZM) | Activity [2] |
| --- | --- | --- | --- | --- |
| CC(C)C[C@@H]1NC(=O)[C@H](C)NC(=O)[C@H](NC(=O)N[C@@H](CCCNC(=N)N)C(=O)O)CCCCNC(=O)[C@H](Cc2c[nH]c3ccccc23)NC(=O)[C@H](CC(C)C)NC1=O [PALTOLIDE A] | inactive | Not Active | inactive | inactive |
| CC(C)C[C@@H]1NC(=O)[C@H](C)NC(=O)[C@H](NC(=O)N[C@@H](CCCNC(=N)N)C(=O)O)CCCCNC(=O)[C@H](Cc2c[nH]c3cc(Cl)c(O)cc23)NC(=O)[C@H](CC(C)C)N(C)C1=O ({Arg-CO}-[dK]AL[NMeL][X1]; lactam 1-C) | inactive | Not Active | inactive | inactive |
| CC(C)C[C@@H]1NC(=O)[C@H](C)NC(=O)[C@H](NC(=O)N[C@@H](CCCNC(=N)N)C(=O)O)CCCCNC(=O)[C@H](Cc2c[nH]c3cc(Br)ccc23)NC(=O)[C@H](CC(C)C)N(C)C1=O [PALTOLIDE C] | inactive | Not Active | inactive | inactive |
| CC(C)C[C@@H]1NC(=O)[C@H](C)NC(=O)[C@H](NC(=O)N[C@@H](CCCNC(=N)N)C(=O)O)CCCCNC(=O)[C@H](Cc2c[nH]c3ccc(O)cc23)NC(=O)[C@H](CC(C)C)N(C)C1=O [PALTOLIDE B] | inactive | Not Active | inactive | inactive |
